Assay results: ChEMBL document CHEMBL4382218, “Design, synthesis and antifungal evaluation of borrelidin derivatives” (Bioorg Med Chem, 2018)
Calls of active or inactive are those of the source.

Experiments:
Format in all cases: functional, organism-based
[1] = test system: Candida albicans; assay: Antifungal activity against Candida albicans ATCC MYA-2876 at 100 ug/ml after 48 hrs by micro broth dilution method
Summary of the method: (§1)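 Broth microdilution in RPMI-1640 (NaHCO3, MOPS, pH 7.0). Compounds are dissolved in DMSO and serially diluted 2-fold to eight concentrations, with stocks of […]. Fungal inocula are 2 × 10³ cfu/mL. Plates are incubated 48 h at 28 °C. The MIC is the lowest concentration with no turbidity, and the highest concentration tested is 100 μg/mL.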

[2] = test system: Candida parapsilosis; assay: Antifungal activity against Candida parapsilosis ATCC 22019 at 100 ug/ml after 48 hrs by micro broth dilution method; summary of the method: as §1
[3] = test system: Aspergillus fumigatus; assay: Antifungal activity against Aspergillus fumigatus CCTCC AF 93048 at 100 ug/ml after 48 hrs by micro broth dilution method; summary of the method: as §1

Measured: Activity

C[C@@H]1C[C@H](C)C[C@H](C)[C@@H](O)CC(=O)O[C@H]([C@@H]2CCC[C@H]2C(=O)N2CCCC2)C/C=C/C=C(/C#N)[C@H](O)[C@@H](C)C1
inactive: all assays above

COC(=O)[C@@H](CC(C)C)NC(=O)[C@@H]1CCC[C@H]1[C@@H]1C/C=C/C=C(/C#N)[C@H](O)[C@@H](C)C[C@H](C)C[C@H](C)C[C@H](C)[C@@H](O)CC(=O)O1
inactive: all assays above

CCCCCN(CCCC)C(=O)[C@@H]1CCC[C@H]1[C@@H]1C/C=C/C=C(/C#N)[C@H](O)[C@@H](C)C[C@H](C)C[C@H](C)C[C@H](C)[C@@H](O)CC(=O)O1
inactive: all assays above

C[C@@H]1C[C@H](C)C[C@H](C)[C@@H](O)CC(=O)O[C@H]([C@@H]2CCC[C@H]2C(=O)OCCN2CCN(Cc3ccc(Br)cc3)CC2)C/C=C/C=C(/C#N)[C@H](O)[C@@H](C)C1
inactive: all assays above

C[C@@H]1C[C@H](C)C[C@H](C)[C@@H](O)CC(=O)O[C@H]([C@@H]2CCC[C@H]2C(=O)N2CCOCC2)C/C=C/C=C(/C#N)[C@H](O)[C@@H](C)C1
inactive: all assays above

CCC(=O)NNC(=O)[C@@H]1CCC[C@H]1[C@@H]1C/C=C/C=C(/C#N)[C@H](O)[C@@H](C)C[C@H](C)C[C@H](C)C[C@H](C)[C@@H](O)CC(=O)O1
inactive: all assays above

C[C@@H]1C[C@H](C)C[C@H](C)[C@@H](O)CC(=O)O[C@H]([C@@H]2CCC[C@H]2C(=O)OCCN2CCN(Cc3ccc(F)cc3F)CC2)C/C=C/C=C(/C#N)[C@H](O)[C@@H](C)C1
inactive: all assays above

COc1ccc(N2CCN(C(=O)[C@@H]3CCC[C@H]3[C@@H]3C/C=C/C=C(/C#N)[C@H](O)[C@@H](C)C[C@H](C)C[C@H](C)C[C@H](C)[C@@H](O)CC(=O)O3)CC2)cc1
inactive: all assays above

C[C@@H]1C[C@H](C)C[C@H](C)[C@@H](O)CC(=O)O[C@H]([C@@H]2CCC[C@H]2C(=O)OCCN2CCN(Cc3ccc(F)cc3)CC2)C/C=C/C=C(/C#N)[C@H](O)[C@@H](C)C1
inactive: all assays above

C[C@@H]1C[C@H](C)C[C@H](C)[C@@H](O)CC(=O)O[C@H]([C@@H]2CCC[C@H]2C(=O)OCC2CC2)C/C=C/C=C(/C#N)[C@H](O)[C@@H](C)C1
inactive: all assays above

C[C@@H]1C[C@H](C)C[C@H](C)[C@@H](O)CC(=O)O[C@H]([C@@H]2CCC[C@H]2C(=O)OCCN2CCN(C(=O)OC(C)(C)C)CC2)C/C=C/C=C(/C#N)[C@H](O)[C@@H](C)C1
inactive: all assays above

C[C@@H]1C[C@H](C)C[C@H](C)[C@@H](O)CC(=O)O[C@H]([C@@H]2CCC[C@H]2C(=O)OCCc2ccccc2)C/C=C/C=C(/C#N)[C@H](O)[C@@H](C)C1
inactive: all assays above

CC(=O)CN1CCN(CCOC(=O)[C@@H]2CCC[C@H]2[C@@H]2C/C=C/C=C(/C#N)[C@H](O)[C@@H](C)C[C@H](C)C[C@H](C)C[C@H](C)[C@@H](O)CC(=O)O2)CC1
inactive: all assays above

C[C@@H]1C[C@H](C)C[C@H](C)[C@@H](O)CC(=O)O[C@H]([C@@H]2CCC[C@H]2C(=O)OCCN2CCN(Cc3ccc(Cl)cc3)CC2)C/C=C/C=C(/C#N)[C@H](O)[C@@H](C)C1
inactive: all assays above

C[C@@H]1C[C@H](C)C[C@H](C)[C@@H](O)CC(=O)O[C@H]([C@@H]2CCC[C@H]2C(=O)OCCN2CCN(C(=O)OCc3ccccc3)CC2)C/C=C/C=C(/C#N)[C@H](O)[C@@H](C)C1
inactive: all assays above

COC(=O)[C@@H](Cc1ccccc1)NC(=O)[C@@H]1CCC[C@H]1[C@@H]1C/C=C/C=C(/C#N)[C@H](O)[C@@H](C)C[C@H](C)C[C@H](C)C[C@H](C)[C@@H](O)CC(=O)O1
inactive: all assays above

C[C@@H]1C[C@H](C)C[C@H](C)[C@@H](O)CC(=O)O[C@H]([C@@H]2CCC[C@H]2C(=O)OCc2ccccn2)C/C=C/C=C(/C#N)[C@H](O)[C@@H](C)C1
inactive: all assays above

COC(=O)[C@@H](Cc1c[nH]c2ccccc12)NC(=O)[C@@H]1CCC[C@H]1[C@@H]1C/C=C/C=C(/C#N)[C@H](O)[C@@H](C)C[C@H](C)C[C@H](C)C[C@H](C)[C@@H](O)CC(=O)O1
inactive: all assays above

C[C@@H]1C[C@H](C)C[C@H](C)[C@@H](O)CC(=O)O[C@H]([C@@H]2CCC[C@H]2C(=O)N2CCCCC2)C/C=C/C=C(/C#N)[C@H](O)[C@@H](C)C1
inactive: all assays above

C[C@@H]1C[C@H](C)C[C@H](C)[C@@H](O)CC(=O)O[C@H]([C@@H]2CCC[C@H]2C(=O)N2CCN(C)CC2)C/C=C/C=C(/C#N)[C@H](O)[C@@H](C)C1
inactive: all assays above

C[C@@H]1C[C@H](C)C[C@H](C)[C@@H](O)CC(=O)O[C@H]([C@@H]2CCC[C@H]2C(=O)OCCN2CCN(Cc3ccc4ccccc4c3)CC2)C/C=C/C=C(/C#N)[C@H](O)[C@@H](C)C1
inactive: all assays above

C[C@@H]1C[C@H](C)C[C@H](C)[C@@H](O)CC(=O)O[C@H]([C@@H]2CCC[C@H]2C(=O)NCc2ccccc2)C/C=C/C=C(/C#N)[C@H](O)[C@@H](C)C1
inactive: all assays above

C[C@@H]1C[C@H](C)C[C@H](C)[C@@H](O)CC(=O)O[C@H]([C@@H]2CCC[C@H]2C(=O)OCCN2CCN(Cc3ccccc3)CC2)C/C=C/C=C(/C#N)[C@H](O)[C@@H](C)C1
inactive: all assays above
